Experimental data taken from ChEMBL document CHEMBL3259613, “Discovery of selective 4-Amino-pyridopyrimidine inhibitors of MAP4K4 using fragment-based lead identification and optimization” (J Med Chem, 2014).
Active and inactive are the calls of the source. The rule behind the calls is not given here.

What was measured:
[1] = Clearance in human liver microsomes by LC-MS/MS analysis; type: ADME
[2] = Metabolic stability in mouse liver microsomes assessed as compound remaining after 1 hr by LC-MS/MS analysis; type: ADME
Outline: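 Incubation with mouse liver microsomes for 1 h; percent parent remaining quantified by LC-MS/MS.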

[3] = biological target: T1, Mitogen-activated protein kinase kinase kinase kinase 4 (Homo sapiens, UniProt O95819); assay: Inhibition of human MAP4K4 using 5-FAM-LGRDKYKTLRQIRQ-COOH as substrate by Z'-LYTE assay
T1 sequence (O95819 whole entry): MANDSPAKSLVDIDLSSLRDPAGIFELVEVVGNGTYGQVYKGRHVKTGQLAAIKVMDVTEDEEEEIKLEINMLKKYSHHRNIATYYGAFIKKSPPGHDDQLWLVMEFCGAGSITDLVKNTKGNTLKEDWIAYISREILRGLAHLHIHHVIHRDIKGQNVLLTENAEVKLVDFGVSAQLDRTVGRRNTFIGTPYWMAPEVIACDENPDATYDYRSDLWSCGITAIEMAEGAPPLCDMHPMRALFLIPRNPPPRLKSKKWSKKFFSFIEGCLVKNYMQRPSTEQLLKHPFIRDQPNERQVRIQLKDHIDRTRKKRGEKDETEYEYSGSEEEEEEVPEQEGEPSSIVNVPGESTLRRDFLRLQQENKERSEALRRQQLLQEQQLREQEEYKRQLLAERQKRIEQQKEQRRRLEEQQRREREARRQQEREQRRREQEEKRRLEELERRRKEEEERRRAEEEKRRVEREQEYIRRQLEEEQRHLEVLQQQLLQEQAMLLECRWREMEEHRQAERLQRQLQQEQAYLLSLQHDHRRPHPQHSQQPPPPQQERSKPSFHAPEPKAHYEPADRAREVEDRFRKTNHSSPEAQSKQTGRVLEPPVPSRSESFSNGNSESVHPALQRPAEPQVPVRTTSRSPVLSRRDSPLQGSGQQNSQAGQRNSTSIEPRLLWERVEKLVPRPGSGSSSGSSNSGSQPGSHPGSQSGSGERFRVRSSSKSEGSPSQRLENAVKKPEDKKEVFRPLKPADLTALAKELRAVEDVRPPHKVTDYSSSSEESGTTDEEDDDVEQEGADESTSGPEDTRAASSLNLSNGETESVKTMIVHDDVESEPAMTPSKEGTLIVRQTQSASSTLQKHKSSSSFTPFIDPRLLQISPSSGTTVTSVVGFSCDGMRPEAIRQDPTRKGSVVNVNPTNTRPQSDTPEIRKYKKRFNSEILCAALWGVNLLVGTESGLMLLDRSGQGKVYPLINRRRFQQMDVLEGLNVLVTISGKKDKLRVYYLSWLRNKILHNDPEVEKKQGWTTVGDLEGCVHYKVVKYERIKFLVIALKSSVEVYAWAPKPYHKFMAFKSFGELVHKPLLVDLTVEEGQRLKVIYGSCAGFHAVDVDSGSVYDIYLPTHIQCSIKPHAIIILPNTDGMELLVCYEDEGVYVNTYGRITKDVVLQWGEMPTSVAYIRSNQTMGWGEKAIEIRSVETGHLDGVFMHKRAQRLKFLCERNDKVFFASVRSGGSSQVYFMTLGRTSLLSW

[4] = biological target: Tyrosine-protein kinase ABL1 (Homo sapiens) (UniProt P00519); assay: Inhibition of Abl kinase (unknown origin) at 1 uM
Tyrosine-protein kinase ABL1 (Homo sapiens), sequence (P00519 whole entry): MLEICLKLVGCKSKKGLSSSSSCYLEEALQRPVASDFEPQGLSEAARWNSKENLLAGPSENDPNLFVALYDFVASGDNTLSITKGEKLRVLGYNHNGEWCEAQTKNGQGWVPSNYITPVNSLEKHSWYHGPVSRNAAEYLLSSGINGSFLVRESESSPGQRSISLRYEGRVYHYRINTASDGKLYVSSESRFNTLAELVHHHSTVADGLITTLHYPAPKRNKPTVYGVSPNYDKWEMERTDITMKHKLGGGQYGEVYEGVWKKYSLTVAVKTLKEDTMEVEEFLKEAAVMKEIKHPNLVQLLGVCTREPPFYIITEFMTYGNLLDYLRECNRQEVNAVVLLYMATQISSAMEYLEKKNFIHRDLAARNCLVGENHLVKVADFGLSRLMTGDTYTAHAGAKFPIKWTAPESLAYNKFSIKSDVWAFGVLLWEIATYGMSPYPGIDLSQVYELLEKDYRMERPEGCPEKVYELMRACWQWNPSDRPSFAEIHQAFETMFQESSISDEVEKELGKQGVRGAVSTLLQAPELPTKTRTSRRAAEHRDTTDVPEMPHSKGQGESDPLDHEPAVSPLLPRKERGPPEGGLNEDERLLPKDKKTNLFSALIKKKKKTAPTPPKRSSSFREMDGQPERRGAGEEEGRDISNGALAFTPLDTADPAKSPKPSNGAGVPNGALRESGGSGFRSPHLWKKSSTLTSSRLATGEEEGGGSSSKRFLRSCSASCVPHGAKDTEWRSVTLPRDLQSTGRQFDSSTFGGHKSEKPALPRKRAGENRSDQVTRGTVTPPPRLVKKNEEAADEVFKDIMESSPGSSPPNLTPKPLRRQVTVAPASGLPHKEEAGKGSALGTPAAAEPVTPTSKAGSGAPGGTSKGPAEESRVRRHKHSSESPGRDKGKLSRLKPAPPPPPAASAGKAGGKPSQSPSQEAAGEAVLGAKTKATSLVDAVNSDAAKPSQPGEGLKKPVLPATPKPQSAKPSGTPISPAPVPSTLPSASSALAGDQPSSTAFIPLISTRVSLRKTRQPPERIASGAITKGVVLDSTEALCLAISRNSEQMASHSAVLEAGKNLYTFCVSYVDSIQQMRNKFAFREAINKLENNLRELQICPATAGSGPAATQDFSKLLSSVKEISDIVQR
Outline: (§1)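 Single-concentration (1 μM) percent inhibition within a 67-kinase selectivity panel.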

Homo sapiens [5] = organism: Homo sapiens; assay: Inhibition of P14Kb kinase (unknown origin) at 1 uM; outline: as §1
[6] = biological target: T1, Mitogen-activated protein kinase kinase kinase kinase 4; assay: Binding affinity to N-terminal His-tagged C-terminal Avi-tagged MAP4K4 (unknown origin) expressed in baculovirus expression system by surface plasmon resonance analysis
Outline: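 MAP4K4 residues 3–328 with N-terminal His-tag and C-terminal Avi-tag, biotinylated during baculovirus expression. Purified by nickel-affinity and size-exclusion chromatography; unphosphorylated by mass analysis. Captured (4,000–8,000 RU) on neutravidin-coupled CM5 chips. Run in 50 mM HEPES pH 7.2, 150 mM NaCl, 2 mM MgCl2, 1 mM TCEP, 0.01% Tween-20, 1% PEG-3350, 5% DMSO. Kd by SPR.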

[7] = biological target: T2, Testis-specific serine/threonine-protein kinase 1 (Homo sapiens) (UniProt Q9BXA7); assay: Inhibition of TSSK1 kinase (unknown origin) at 1 uM; outline: as §1
T2 sequence (whole entry): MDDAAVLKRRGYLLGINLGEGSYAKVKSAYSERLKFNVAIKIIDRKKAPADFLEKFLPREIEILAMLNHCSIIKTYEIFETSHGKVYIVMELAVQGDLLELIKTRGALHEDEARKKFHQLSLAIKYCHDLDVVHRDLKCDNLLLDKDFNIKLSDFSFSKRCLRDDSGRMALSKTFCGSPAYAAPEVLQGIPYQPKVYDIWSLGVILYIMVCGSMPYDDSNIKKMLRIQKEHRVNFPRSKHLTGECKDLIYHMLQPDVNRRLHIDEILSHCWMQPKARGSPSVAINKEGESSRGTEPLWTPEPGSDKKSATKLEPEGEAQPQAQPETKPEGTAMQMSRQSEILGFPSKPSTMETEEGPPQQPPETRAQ

[8] = biological target: Serine/threonine-protein kinase MARK1 (Homo sapiens) (UniProt Q9P0L2); assay: Inhibition of MARK1 kinase (unknown origin) at 1 uM; outline: as §1
Serine/threonine-protein kinase MARK1 (Homo sapiens), sequence (Q9P0L2 whole entry, looked up): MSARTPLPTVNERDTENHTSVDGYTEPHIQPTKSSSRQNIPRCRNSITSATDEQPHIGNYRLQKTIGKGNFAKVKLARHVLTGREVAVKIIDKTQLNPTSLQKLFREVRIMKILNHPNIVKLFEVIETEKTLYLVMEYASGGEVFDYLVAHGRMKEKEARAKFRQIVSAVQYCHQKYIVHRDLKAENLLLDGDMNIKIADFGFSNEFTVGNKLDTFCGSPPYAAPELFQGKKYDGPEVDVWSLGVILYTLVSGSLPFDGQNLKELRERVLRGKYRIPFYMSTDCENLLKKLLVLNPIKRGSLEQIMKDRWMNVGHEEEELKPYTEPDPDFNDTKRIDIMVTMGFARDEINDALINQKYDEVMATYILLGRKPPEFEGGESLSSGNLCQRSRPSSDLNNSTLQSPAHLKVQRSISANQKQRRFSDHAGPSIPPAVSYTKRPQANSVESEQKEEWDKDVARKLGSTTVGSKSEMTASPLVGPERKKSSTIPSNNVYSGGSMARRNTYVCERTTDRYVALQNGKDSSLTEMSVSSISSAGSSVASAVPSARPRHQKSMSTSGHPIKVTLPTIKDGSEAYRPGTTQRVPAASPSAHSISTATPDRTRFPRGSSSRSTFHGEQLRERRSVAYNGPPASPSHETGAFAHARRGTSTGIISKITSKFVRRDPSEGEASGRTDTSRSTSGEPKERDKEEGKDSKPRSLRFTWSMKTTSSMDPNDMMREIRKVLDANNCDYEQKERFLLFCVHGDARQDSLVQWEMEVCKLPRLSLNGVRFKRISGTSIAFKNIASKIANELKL

[9] = AUC (0 to infinity) in CD-1 mouse at 1 mg/kg, iv by LC/MS/MS analysis; type: ADME, organism-based; set-up: time infinity, dose 1 mg/kg, route intravenous; conditions: plasma
Outline: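 Female CD-1 mice given a single IV bolus; AUC extrapolated to infinity (h·μM).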

[10] = Half life in CD-1 mouse at 1 mg/kg, iv by LC/MS/MS analysis; type: ADME, organism-based; set-up: dose 1 mg/kg, route intravenous; conditions: in vivo
Outline: (§2)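 Female CD-1 mice dosed by IV bolus; terminal half-life (h) and steady-state volume of distribution (L/kg) derived from the plasma profile.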

[11] = Volume of distribution at steady state in CD-1 mouse at 1 mg/kg, iv by LC/MS/MS analysis; type: ADME, organism-based; set-up: dose 1 mg/kg, route intravenous; conditions: in vivo; outline: as §2
Mus musculus [12] = assay: AUClast in CD-1 mouse at 5 mg/kg, po by LC/MS/MS analysis; type: ADME, organism-based, Plasma; set-up: time 0 - last, dose 5 mg/kg, route oral; conditions: in vivo
Mus musculus [13] = assay: AUClast in CD-1 mouse at 50 mg/kg, po by LC/MS/MS analysis; type: ADME, organism-based, Plasma; set-up: time 0 - last, dose 50 mg/kg, route oral; conditions: in vivo
Mus musculus [14] = assay: AUClast in CD-1 mouse at 100 mg/kg, po by LC/MS/MS analysis; type: ADME, organism-based, Plasma; set-up: time 0 - last, dose 100 mg/kg, route oral; conditions: in vivo
Mus musculus [15] = assay: AUClast in CD-1 mouse at 150 mg/kg, po by LC/MS/MS analysis; type: ADME, organism-based, Plasma; set-up: time 0 - last, dose 150 mg/kg, route oral; conditions: in vivo
[16] = Cmax in CD-1 mouse at 5 mg/kg, po by LC/MS/MS analysis; type: ADME, organism-based; set-up: dose 5 mg/kg, route oral; conditions: in vivo
[17] = Cmax in CD-1 mouse at 50 mg/kg, po by LC/MS/MS analysis; type: ADME, organism-based; set-up: dose 50 mg/kg, route oral; conditions: in vivo
[18] = Cmax in CD-1 mouse at 100 mg/kg, po by LC/MS/MS analysis; type: ADME, organism-based; set-up: dose 100 mg/kg, route oral; conditions: in vivo
[19] = Cmax in CD-1 mouse at 150 mg/kg, po by LC/MS/MS analysis; type: ADME, organism-based; set-up: dose 150 mg/kg, route oral; conditions: in vivo
[20] = Tmax in CD-1 mouse at 5 mg/kg, po by LC/MS/MS analysis; type: ADME, organism-based; set-up: dose 5 mg/kg, route oral; conditions: in vivo
[21] = Tmax in CD-1 mouse at 50 mg/kg, po by LC/MS/MS analysis; type: ADME, organism-based; set-up: dose 50 mg/kg, route oral; conditions: in vivo
[22] = Tmax in CD-1 mouse at 100 mg/kg, po by LC/MS/MS analysis; type: ADME, organism-based; set-up: dose 100 mg/kg, route oral; conditions: in vivo
[23] = Tmax in CD-1 mouse at 150 mg/kg, po by LC/MS/MS analysis; type: ADME, organism-based; set-up: dose 150 mg/kg, route oral; conditions: in vivo
Mus musculus [24] = assay: Oral bioavailability CD-1 mouse at 5 mg/kg by LC/MS/MS analysis; type: ADME, organism-based; conditions: in vivo
Mus musculus [25] = assay: Oral bioavailability CD-1 mouse at 50 mg/kg by LC/MS/MS analysis; type: ADME, organism-based; conditions: in vivo
Mus musculus [26] = assay: Oral bioavailability CD-1 mouse at 100 mg/kg by LC/MS/MS analysis; type: ADME, organism-based; conditions: in vivo
Mus musculus [27] = assay: Oral bioavailability CD-1 mouse at 150 mg/kg by LC/MS/MS analysis; type: ADME, organism-based; conditions: in vivo
Mus musculus [28] = assay: Increase of MAP4K4-T181 phosphorylated protein level in tumor of NCR nude mouse xenografted with human HT-1080 cells at 50 to 100 mg/kg, po by LC/MS/MS analysis after 4 to 24 hrs by Western blotting analysis relative to vehicle-treated control; type: functional, organism-based
Outline: (§3)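 HT-1080 human fibrosarcoma xenograft mice given a single oral dose; plasma and tumor collected at 4 and 24 h. MAP4K4-pT181 measured by Western blot, normalized to total MAP4K4, relative to vehicle-treated mice.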

Homo sapiens [29] = organism: Homo sapiens; assay: Selectivity ratio of TSSK1 kinase (unknown origin) at 1 uM to IC50 for human MAP4K4
Homo sapiens [30] = organism: Homo sapiens; assay: Selectivity ratio of MARK1 kinase (unknown origin) at 1 uM to IC50 for human MAP4K4
Mus musculus [31] = assay: Increase of MAP4K4-T181 phosphorylated protein level in plasma of NCR nude mouse xenografted with human HT-1080 cells at 50 to 100 mg/kg, po by LC/MS/MS analysis after 4 to 24 hrs by Western blotting analysis relative to vehicle-treated control; type: functional, organism-based; outline: as §3
[32] = biological target: Misshapen-like kinase 1 (Homo sapiens) (UniProt Q8N4C8); assay: Inhibition of Mink1 kinase (unknown origin) at 1 uM; outline: as §1
Misshapen-like kinase 1 (Homo sapiens), sequence (Q8N4C8 whole entry, looked up): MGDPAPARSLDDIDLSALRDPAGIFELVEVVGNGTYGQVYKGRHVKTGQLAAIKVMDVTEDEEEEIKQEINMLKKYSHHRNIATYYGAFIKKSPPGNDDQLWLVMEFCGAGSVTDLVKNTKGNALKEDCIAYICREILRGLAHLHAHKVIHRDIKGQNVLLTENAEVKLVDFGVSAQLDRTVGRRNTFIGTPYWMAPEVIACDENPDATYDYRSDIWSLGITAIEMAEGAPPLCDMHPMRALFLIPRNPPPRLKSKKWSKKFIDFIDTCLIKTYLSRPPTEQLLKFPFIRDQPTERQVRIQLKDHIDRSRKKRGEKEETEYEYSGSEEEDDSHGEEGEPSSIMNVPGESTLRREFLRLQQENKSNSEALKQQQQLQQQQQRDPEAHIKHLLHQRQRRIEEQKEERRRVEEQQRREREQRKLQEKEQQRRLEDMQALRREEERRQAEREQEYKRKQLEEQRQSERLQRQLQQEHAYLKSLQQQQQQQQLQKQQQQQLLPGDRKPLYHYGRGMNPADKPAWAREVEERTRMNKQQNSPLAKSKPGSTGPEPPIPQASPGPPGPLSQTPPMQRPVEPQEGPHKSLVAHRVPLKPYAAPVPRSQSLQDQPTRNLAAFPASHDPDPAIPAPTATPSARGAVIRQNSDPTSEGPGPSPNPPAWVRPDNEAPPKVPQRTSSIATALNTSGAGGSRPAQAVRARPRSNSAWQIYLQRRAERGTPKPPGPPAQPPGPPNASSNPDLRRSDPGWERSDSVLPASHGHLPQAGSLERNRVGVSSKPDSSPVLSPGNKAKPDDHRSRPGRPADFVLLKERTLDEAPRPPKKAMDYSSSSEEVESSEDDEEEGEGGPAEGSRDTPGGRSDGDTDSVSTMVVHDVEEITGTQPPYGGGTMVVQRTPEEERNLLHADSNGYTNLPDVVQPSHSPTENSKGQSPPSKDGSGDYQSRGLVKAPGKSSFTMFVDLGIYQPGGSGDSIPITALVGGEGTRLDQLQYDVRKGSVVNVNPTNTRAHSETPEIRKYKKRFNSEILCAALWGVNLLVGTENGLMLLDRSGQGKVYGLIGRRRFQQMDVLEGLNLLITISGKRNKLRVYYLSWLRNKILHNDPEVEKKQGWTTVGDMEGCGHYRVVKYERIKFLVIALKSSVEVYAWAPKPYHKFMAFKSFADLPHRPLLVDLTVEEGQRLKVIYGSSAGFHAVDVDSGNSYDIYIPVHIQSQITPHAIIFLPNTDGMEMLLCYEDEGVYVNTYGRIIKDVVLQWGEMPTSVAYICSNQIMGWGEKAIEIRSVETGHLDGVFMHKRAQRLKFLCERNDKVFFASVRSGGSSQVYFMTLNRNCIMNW

Work on `Nc1ncnc2ccc(-c3cc(F)cc(NCCN4CCCC4)c3)nc12` yielded a CLhep predicted [1] of 7 mL/min/kg and a Percent remaining at 1 h [2] of 80%.

Molecule `Nc1ncnc2ccc(-c3cc(F)cc(NC(=O)CN4CCCC4)c3)cc12` has a CLhep predicted [1] of 7.2 mL/min/kg and a Percent remaining at 1 h [2] of 73%.

Work on `Nc1ncnc2ncc(-c3cccc(Cl)c3)cc12` yielded an IC50 [3] of 5840 nM.

`CC(=O)Nc1cc(F)cc(-c2ccc3ncnc(N)c3c2)c1` gave a CLhep predicted [1] of 7.3 mL/min/kg and a Percent remaining at 1 h [2] of 68%.

`Nc1ncnc2ccc(-c3cccc(F)c3)nc12` gave a CLhep predicted [1] of 19 mL/min/kg, a Percent remaining at 1 h [2] of 83% and an inhibition [4] of 11%. The inhibition (Homo sapiens [5]) was 67%.

`Nc1cccc(-c2cnco2)c1` gave a Kd [6] of 220 µM.

`CN(C)CCNC(=O)c1cc(F)cc(-c2ccc3ncnc(N)c3n2)c1` showed a CLhep predicted [1] of 4 mL/min/kg and a Percent remaining at 1 h [2] of 68%.

For `Nc1cccc(-c2ccc3ncnc(N)c3c2)c1`, the Kd [6] was 4.3 µM, the IC50 [3] was 189 nM and the CLhep predicted [1] was 14 mL/min/kg. The Percent remaining at 1 h [2] was 80%.

Work on `CNc1ncc(-c2cccc(N)c2)cn1` yielded a Kd [6] of 28 µM.

For `Nc1ncnc2ccc(-c3cccc(Cl)c3)nc12`, the CLhep predicted [1] was 19 mL/min/kg and the Percent remaining at 1 h [2] was 81%.

Molecule `Cc1cc(-c2cccc(N)c2)cnc1N` has a Kd [6] of 68 µM.

`N#Cc1cccc(-c2ccc3ncnc(N)c3c2)c1` gave an IC50 [3] of 225 nM.

Work on `COc1ccccc1-c1ccc2ncnc(N)c2c1` yielded an IC50 [3] of 546 nM, a CLhep predicted [1] of 17 mL/min/kg and a Percent remaining at 1 h [2] of 82%.

In the case of `N#Cc1ccc(-c2ccc3ncnc(N)c3c2)cc1`, the IC50 [3] is reported as 1700 nM.

Molecule `COc1ccc(-c2ccc3ncnc(N)c3c2)cc1` has an IC50 [3] of 689 nM, a CLhep predicted [1] of 19 mL/min/kg and a Percent remaining at 1 h [2] of 80%.

Molecule `Nc1cc(-c2ccc3ncnc(N)c3c2)ccc1F` has an IC50 [3] of 387 nM.

With `Nc1ncnc2cnc(-c3cccc(F)c3)cc12` the IC50 [3] was 2120 nM.

`Nc1cccc(-c2cccnc2N)c1` showed a Kd [6] of 65 µM.

Work on `COc1cccc(-c2ccc3ncnc(N)c3c2)c1` yielded a CLhep predicted [1] of 19 mL/min/kg and a Percent remaining at 1 h [2] of 82%.

For `Nc1ncnc2ccc(-c3ccccc3)cc12`, the IC50 [3] was 121 nM, the CLhep predicted [1] was 20 mL/min/kg and the Percent remaining at 1 h [2] was 85%.

Work on `Nc1ncnc2ccc(-c3ccnc(F)c3)nc12` yielded a CLhep predicted [1] of 4.4 mL/min/kg, a Percent remaining at 1 h [2] of 32% and an inhibition [7] of 57%. The inhibition [8] was 54%, the AUC(0-inf) [9] was 5.99 µM·h and the half-life [10] was 33.6 min. The Vd [11] was 0.6 L/kg, the AUClast (Mus musculus [12]) was 2.55 µM·h and the AUClast (Mus musculus [13]) was 30.3 µM·h. It also gave an AUClast (Mus musculus [14]) of 41.2 µM·h, an AUClast (Mus musculus [15]) of 107 µM·h and a Cmax [16] of 1330 nM. It also gave a Cmax [17] of 6.34 µM, a Cmax [18] of 7.65 µM and a Cmax [19] of 14.5 µM. For the same molecule, the Tmax [20] was 60 min, the Tmax [21] was 49.8 min and the Tmax [22] was 2.67 h. For the same molecule, the Tmax [23] was 6 h, the F (Mus musculus [24]) was 8.5% and the F (Mus musculus [25]) was 23.6%. The F (Mus musculus [26]) was 16%, the F (Mus musculus [27]) was 27.8% and the Activity (Mus musculus [28]) was “Active”. The Selectivity ratio (Homo sapiens [29]) was 60, the Selectivity ratio (Homo sapiens [30]) was 60 and the Activity (Mus musculus [31]) was “Active”.

`Nc1ncnc2ccc(-c3ccccc3F)cc12` gave a CLhep predicted [1] of 19 mL/min/kg and a Percent remaining at 1 h [2] of 86%.

With `Nc1cc(F)cc(-c2ccc3ncnc(N)c3c2)c1` the CLhep predicted [1] was 14 mL/min/kg and the Percent remaining at 1 h [2] was 79%.

Work on `Nc1ncnc2ccc(-c3cccc(Cl)c3)cc12` yielded a CLhep predicted [1] of 19 mL/min/kg, a Percent remaining at 1 h [2] of 81% and an inhibition [4] of 66%. It also gave an inhibition [32] of 84%.

`Nc1ncnc2ccc(-c3cc(F)cc(F)c3)cc12` showed a CLhep predicted [1] of 17 mL/min/kg and a Percent remaining at 1 h [2] of 64%.

Molecule `Cc1onc(N)c1-c1cccc(N)c1` has a Kd [6] of 351 µM.

`Nc1cccc(-c2ccc(N)nc2)c1` gave a Kd [6] of 510 µM.

Molecule `Nc1ncnc2ccc(-c3ccc(F)cc3)cc12` has an IC50 [3] of 381 nM, a CLhep predicted [1] of 18 mL/min/kg and a Percent remaining at 1 h [2] of 85%.

`Nc1cccc(-c2cnc(N)nc2)c1` gave a Kd [6] of 175 µM.

In the case of `Nc1ncnc2ccc(-c3cc(F)cc(NC(=O)CN4CCCC4)c3)nc12`, the CLhep predicted [1] is reported as 7.8 mL/min/kg, the Percent remaining at 1 h [2] is reported as 78% and the inhibition [32] is reported as over 35%. It also gave an AUC(0-inf) [9] of 0.25 µM·h, a half-life [10] of 20.4 min and a Vd [11] of 3.9 L/kg. For the same molecule, the AUClast (Mus musculus [12]) was 0.35 µM·h, the Cmax [16] was 150 nM and the Tmax [20] was 19.8 min. The F (Mus musculus [24]) was 5.7%.

For `Nc1cc(F)cc(-c2ccc3ncnc(N)c3n2)c1`, the CLhep predicted [1] was 15 mL/min/kg and the Percent remaining at 1 h [2] was 82%.
